Data on two molecules can be found in paper PMC10084868 (International Journal of Nanomedicine, 2023).

For data set [1] the following is noted: humans; cited from earlier work.
Data set [2] deals with zebrafish haematopoiesis. Kind of data set: Haemoglobin. Type of data set: in vivo. The settings on record: zebrafish embryos; F1 starting from 0.4 µg/mL; haemoglobin staining and video. A digest of the protocol: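 Shield-stage embryos were exposed to the formulation at 0.4 µg/mL and raised to the 20-somite stage, then given 0.003% (final) phenylthiourea to block pigmentation. They were then rinsed and fixed in 4% paraformaldehyde.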

The conditions of data set [3]: powdered drugs, reported previously; cited from earlier work.

`COc1cc(/C=C/C(=O)CC(=O)/C=C/c2ccc(O)c(OC)c2)ccc1O` [CUR, Curcumin]: the “increase of bioavailability of CUR with concomitant PP vs CUR alone” value in data set [1] is given as 2000%. Also, the “effect on blood circulation / haematopoiesis” value in data set [2] is on record as “did not affect haematopoiesis”. In addition, the “dissolution rate (release) of powdered drug” value in data set [3] was “less than 20%”.

Turning to `O=C(/C=C/C=C/c1ccc2c(c1)OCO2)N1CCCCC1` [PP, Piperine], the “effect on blood circulation / haematopoiesis” value in data set [2] was “did not affect haematopoiesis”. Further, in data set [3], the “dissolution rate (release) of powdered drug” value is reported as “less than 20%”.
